# Assay outcomes (PubChem)
# Hits are enriched below; roughly 2.3% of the tested compounds scored in any of these assays.
# CSN deneddyl inh – inhibitors of CSN-mediated cullin deneddylation, primary screen, biochemical, fluorescence polarization, uHTS; COP9 signalosome complex subunit 5 (Homo sapiens), Q92905; Purified CSN, SCF-Nedd8-OG deneddylation; inhibition, % at 12.5 µM; 0.38% of 360,000 active; AID 651999, 2013;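 active means pattern-corrected inhibition above about 35%, with an unprinted fluorescence ratio check between 0.5 and 1.5, limit read from the data, passing the limit was not always enough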
#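 Material: human Csn5 produced in HEK293T cells; Input: enzyme 0.24 nM; Reagent: SCFSkp2-Nedd8OG substrate at 10 nM final; Dosing: 12.5 µM compound; Incubation: 90 min reaction at room temperature; Detection: fluorescence polarization of the substrate; Evaluation: % inhibition of substrate cleavage by Csn5; Control set: substrate-only high control, full reaction low control.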
# HNF4A DNA FP – change in binding of human HNF4A to DNA, primary screen, biochemical, fluorescence polarization, FITC-DNA; Hepatocyte nuclear factor 4-alpha (Homo sapiens), P41235; 1 h; activity change, % at 10 µM; 0.3% of 360,000 active; in the data active means activity change above about 30%, passing the limit was not always enough
# Target sequence (P41235 whole entry, looked up): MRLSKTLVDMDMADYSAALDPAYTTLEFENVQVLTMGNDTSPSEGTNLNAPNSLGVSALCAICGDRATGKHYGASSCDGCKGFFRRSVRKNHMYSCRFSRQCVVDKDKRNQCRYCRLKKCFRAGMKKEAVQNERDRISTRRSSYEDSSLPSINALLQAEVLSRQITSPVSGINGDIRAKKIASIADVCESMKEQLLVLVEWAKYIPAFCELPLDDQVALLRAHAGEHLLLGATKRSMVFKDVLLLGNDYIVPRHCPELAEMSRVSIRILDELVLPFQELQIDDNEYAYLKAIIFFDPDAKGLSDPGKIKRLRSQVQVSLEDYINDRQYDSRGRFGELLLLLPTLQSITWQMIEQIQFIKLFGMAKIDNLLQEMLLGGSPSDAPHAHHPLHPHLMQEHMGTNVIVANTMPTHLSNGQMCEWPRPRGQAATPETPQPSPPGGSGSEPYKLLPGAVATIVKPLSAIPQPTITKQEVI
# TPT1 inh – Candida albicans TPT1 enzyme inhibitors, primary screen, biochemical, fluorescence polarization | tRNA 2'-phosphotransferase TPT1 (Candida albicans SC5314) | recombinant caTPT1, FP RNA substrate dephosphorylation | inhibition, % at 5 µM | 0.81% of 300,000 active | AID 1962, 2009;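 active means inhibition above the mean of all tested compounds plus 3 SD, set per screening campaign, cut at about 24% in these data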
# Rpn11 block – Rpn11 (PSMD14) deubiquitinase inhibitors, primary screen, biochemical, fluorescence polarization, uHTS. AID 588493, 2011. human 26S proteasome, Ub4-pepOG fluorescence polarization; 20S core pre-blocked with epoxomicin. inhibition, % at 20 µM. 0.59% of 360,000 active. 26S proteasome non-ATPase regulatory subunit 14 (Homo sapiens), O00487;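 active means inhibition at 20 µM, scaled to each plate's controls, above about 33%, limit read from the data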
# Myeloid diff 2 – induction of myeloid progenitor differentiation, primary screen, cell-based, flow cytometry, MLPCN library; ER-HoxA9 myeloid progenitors, lysozyme-GFP differentiation; calls only at 10 µM; 1% of 360,000 active; AID 624256, 2012;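 active means normalized GFP-positive differentiation at or above the plate's own cutoff, the solvent-only control mean plus 3 SD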;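 further: cells exposed to compound for four days before flow analysis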
# Numbers stand for hits; – = inactive; ? = inconclusive; · = not tested or not shown; + = active, no number.
SMILES,CSN deneddyl inh,HNF4A DNA FP,TPT1 inh,Rpn11 block,Myeloid diff 2
CC(C)CCC(O)(CCC(C)C)C(=O)NNc1ccccc1,–,–,–,–,+
CCS(=O)(=O)c1ccc(N=Nc2ccc(O)c3ncccc23)c(OC)c1,–,–,·,50,?
CCOC(=O)C1=CCN(S(=O)(=O)c2ccccc2)C1c1ccc(C)cc1 (stereo unspecified),–,–,·,–,–
O=C(NC1CCN(Cc2ccccc2)CC1)c1ccc(Cn2c(=S)[nH]c3ccc(N4CCOCC4)cc3c2=O)cc1,–,–,–,–,+
COc1cc([N+](=O)[O-])cc(/C=N/NC(=O)c2ccc(C)nc2)c1O,–,–,–,–,–
Cc1ccc(O)c(C(=O)c2cnc3c(c2)COc2ccccc2-3)c1,–,–,–,–,+
C[C@@H]1CN([C@H](C)CO)C(=O)CCCn2cc(nn2)CO[C@H]1CN(C)C(=O)c1ccccc1,–,–,·,–,–
O=C(NCC(c1ccco1)N1CCCCC1)c1ccc(S(=O)(=O)Nc2ccccc2)cc1 (stereo unspecified),–,–,–,–,–
CC(Sc1nnc(Nc2ccccc2)s1)C(=O)Nc1nc(-c2ccccc2)cs1 (stereo unspecified),–,–,–,–,+
COC(=O)c1cc(S(=O)(=O)NCc2ccc3c(c2)OCO3)cn1C,–,–,–,–,–
CC(=O)NC(Cc1ccccc1F)C(=O)NC1CCN(C(=O)c2cnccn2)CC1 (stereo unspecified),–,–,–,–,–
CCCn1c(SCC(=O)N2CCc3ccccc3C2)nc(O)cc1=O,–,–,·,–,–
O=C(Nc1ccc(Cl)cc1)Nc1ccc2c(c1)N1CCN=C1S2,–,–,–,–,+
COc1ccc(Nc2c(-c3ccco3)nc3ccc(C)cn23)cc1,–,–,–,–,+
COCCNCCCOc1ccc(C)cc1Br,–,–,–,–,–
CCCNC(=O)c1ccc2c(=O)c(O)c(-c3ccsc3)[nH]c2c1,–,–,–,–,+
O=C(O)c1ccc(N2C(=O)/C(=C/c3ccc(-c4ccc([N+](=O)[O-])cc4)o3)C=C2c2ccccc2)cc1,–,–,–,78.2,+
Cc1ccc(NC(=O)CSc2nnc(C)n2CC2CCCO2)cc1 (stereo unspecified),–,–,–,–,+
O=C1NC[C@H](CCCCN2CCN(Cc3ccccc3)C(=O)C2=O)N(Cc2ccccc2)C1=O,–,–,·,·,–
Cc1ccc(NCC(=O)N/N=C/c2c[nH]c3ccccc23)cc1,–,–,–,–,–
Cc1cc(C)n(Cc2ccc(C(=O)O)o2)n1,–,–,–,–,–
COc1ccc(NC(=O)N2CCN(c3nc(-c4cccc(OC)c4)cs3)CC2)cc1,–,–,–,–,+
COC(=O)/C=C1/S/C(=N/NC(=O)c2ccccc2OC)NC1=O,–,–,–,–,+
FC(F)(F)c1ccccc1Cc1c(-c2ccco2)nc2ccc(Br)cn12,–,–,·,–,–
Cc1c2cc(O)c(=O)cc-2oc2cc(O)c(O)cc12,–,–,–,–,+
SMILES,CSN deneddyl inh,HNF4A DNA FP,TPT1 inh,Rpn11 block,Myeloid diff 2
Cc1ncoc1C(=O)NC1CCCc2c1cnn2-c1ccc(C(C)(C)C)cc1 (stereo unspecified),–,–,·,–,?
CC[C@@H](NC(=O)[C@H](Cc1ccccc1)NC(=O)CC[C@H]1O[C@@H](n2ccc(=O)[nH]c2=O)[C@H](O)[C@@H]1O)c1ccccc1,–,–,·,–,–
N#C/C(=C\Nc1ccc2cn[nH]c2c1)c1nc(-c2ccccc2)cs1,–,–,·,–,–
CCN(CC)CCn1c(=O)n(-c2ccc(Cl)cc2)c(=O)c2c3c(sc21)CN(C)CC3,–,–,–,–,+
CC(NC(=O)C1CCN(S(=O)(=O)c2cccs2)CC1)c1cccc(Cl)c1 (stereo unspecified),–,–,·,–,–
O=C(NCC(c1ccco1)N1CCCC1)c1ccc(Cl)c(S(=O)(=O)N2CCc3ccccc32)c1 (stereo unspecified),–,–,·,–,+
